High-throughput results (PubChem BioAssay)
TLR9-MyD88 inh: inhibitors of TLR9-MyD88 association in cells, primary screen, cell-based, CHO, BLA complementation, fluorescence; Toll-like receptor 9 (Homo sapiens) + Myeloid differentiation primary response protein …; 340,000 compounds, 0.21% hits; AID 504734, 2011; inhibition, % at 4.98 µM; CCF4 FRET ratio;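 active = inhibition above the mean over all tested compounds plus 3 SD, cut at about 21% in these data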;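 also: 0% = DMSO only wells and 100% = clavulanate BLA inhibitor control wells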
UPR CHOP act: activators of apoptotic CHOP UPR arm, primary screen, cell-based, CHO-CHOP luciferase reporter, luminescence, uHTS. UPR activation; percent of tunicamycin response over DMSO baseline. activation, % at 10 µM. 330,000 compounds, 0.34% hits. AID 449763, 2010;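 active = at 10 µM dose, activation of 40% or more, normalized to positive control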;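 also: 100% = tunicamycin at 10 µg/mL and 0% = DMSO alone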
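Evaluation: % reporter activation, DMSO baseline versus tunicamycin full activation; System: CHO-CHOP luciferase reporter cell line; Input: 500 cells/well; Incubation: 6 h compound treatment, 37 °C; Measured by: Steady-Glo luciferase luminescence; Dosing: one dose, 10 µM in 0.5% DMSO; Buffer or medium: F12 medium, 10% FBS; Benchmarks: positive tunicamycin 10 µg/mL, negative DMSO alone.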
CHOP inh: inhibitors of CHOP promoter induction, primary screen, cell-based, unfolded protein response, luciferase reporter; inhibition, % at 10 µM; CHO-K1 CHOP-promoter luciferase, tunicamycin-induced, 15-18 h; 220,000 compounds, 3.8% hits;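 active = compounds that reduced the stress-induced luciferase reporter signal by more than about 70% of percent inhibition, limit read from the data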;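 also: 0% = tunicamycin plus vehicle and 100% = wells without tunicamycin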
XBP1 UPR activ: activators of adaptive XBP1 UPR arm, primary screen, cell-based, CHO-XBP1 luciferase reporter, luminescence, uHTS | activation, % at 20 µM | IRE1-XBP1 UPR activation; percent of tunicamycin response, DMSO as zero | 330,000 compounds, 0.33% hits;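 active = versus positive control, 20 µM dose yields 30% or more activation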;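 also: 100% = tunicamycin at 10 µg/mL and 0% = DMSO only wells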
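Material: CHO-XBP1 cells stably carrying IRE1-XBP1-driven luciferase reporter / Amount: 1000 cells per well / Compound: 20 µM, 1% DMSO / Times: 6 h treatment, 37 °C / Detection: luciferase luminescence / Measure: % activation of reporter signal versus tunicamycin and DMSO controls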
TLR4 MyD88 comp: inhibitors of TLR4-MyD88 association in cells, primary screen, cell-based, HeLa CL3-4, BLA complementation, FRET ratio; Toll-like receptor 4 (Homo sapiens) + Myeloid differentiation primary response protein …; HeLa CL3-4 TLR4/MyD88 BLA complementation; inhibition, % at 8.4 µM; 200,000 compounds, 0.18% hits; in the data active = inhibition above about 25%;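 also: 0% = vehicle and 100% = reference inhibitor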
NOD2 RIPK2 PPI: NOD2-RIPK2 binding disruptors in cells, primary screen, fluorescence, CHO cells, BLA complementation | AID 624267, 2012 | inhibition, % at 4.98 µM | 360,000 compounds, 0.38% hits | Receptor-interacting serine/threonine-protein kinase 2 (Homo sapiens), O43353 | CCF4 ratio; in the data active = inhibition above about 21%;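 also: 0% = vehicle only and 100% = reference blocker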
* = called active by the depositor; . = not tested or not shown. The sample as a whole holds a higher share of hits than the screen did.

SMILES	TLR9-MyD88 inh	UPR CHOP act	CHOP inh	XBP1 UPR activ	TLR4 MyD88 comp	NOD2 RIPK2 PPI
CCC1(C(=O)c2ccc(Cl)cc2)C2c3ccccc3OC(=O)C21C(=O)Nc1ccccc1 (centres undefined)	0.9	0.6	78.3*	-2.9	-2.2	16.7
CCCCOC(=O)c1ccc(S(N)(=O)=O)o1	6.9	5.6	2.2	-0.4	-6.1	-2.7
CCOc1ccc(NC(=O)Cn2sc3nc(C)cc(C)c3c2=O)cc1	5.9	-0.6	25.3	-2.3	.	26.9*
CCn1c(SCC(=O)c2ccc3c(c2)Cc2ccccc2-3)nnc1-c1ccc(N)cc1	-7.6	-1.9	84.7*	-3.2	-17.3	1.3
Cc1cccc(N2CCN(C(=O)Cn3sc4nc(C)cc(C)c4c3=O)CC2C)c1 (centres undefined)	16.3	22.0	99.0*	-3.5	-6.5	22.9*
CC1=CC(=O)Nc2ccccc2S1	8.4	.	.	.	.	-0.5
COc1ccc(Oc2cn[nH]c2-c2ccc(OCC(=O)NN)cc2O)cc1	-5.9	-2.4	.	-1.4	.	-2.2
CCOC(=O)C1=NOC2C3CC(C12)C1C(=O)N(CCc2ccc(OC)c(OC)c2)C(=O)C31 (centres undefined)	-7.7	-0.4	-3.8	-0.7	.	-4.0
CCOC(=O)c1ccc(-c2c(-c3ccccc3OC)oc3ccccc23)cc1F	-1.6	3.0	.	-1.1	.	-6.1
COc1ccc(Cl)cc1NC(=O)c1cc(-c2ccccc2O)n[nH]1	-7.7	2.2	-15.9	-0.9	-2.1	1.8
CCN1C(=O)/C(=C\c2cccn2-c2ccc([N+](=O)[O-])cc2)N(CC)C1=S	4.3	-1.1	74.4*	9.8	3.0	-3.9
Oc1ccc(Cl)cc1C1=NNC(c2ccc(Cl)cc2)C1 (centres undefined)	-3.5	17.7	78.3*	7.4	-10.2	-2.2
O=C(NCc1ccco1)c1ccc(N2CCCCC2)c([N+](=O)[O-])c1	2.1	5.6	70.5*	4.0	-12.9	-16.3
N#Cc1c(NC(=O)CSc2ncn[nH]2)sc2c1CCCC2	8.4	-6.2	78.2*	-2.4	5.5	2.6
COc1cccc(CSC(C(=O)O)c2ccccc2)c1 (centres undefined)	-1.1	.	.	.	.	-2.2
Brc1ccc(NCc2cccc3ccccc23)nc1	10.2	-1.7	86.6*	4.8	1.2	-10.4
CCC(CC)C(=O)c1c[nH]c(C(=O)NCC2CCCO2)c1 (centres undefined)	-1.5	1.1	6.9	-1.1	-9.6	0.0
Cc1sc2ncnc(N=Nc3c(O)[nH]c4ccccc34)c2c1C	-3.9	13.8	-5.1	7.9	-10.9	-5.0
Cc1c(C(=O)N2CCOCC2)c(S(=O)(=O)Nc2cccc(C#N)c2)c(C)n1C	-7.2	2.0	.	-5.0	.	-8.5
COc1cc2c(cc1OC)CN(c1nc(CN3CCCC3)nc3sc(C)c(C)c13)CC2	3.0	-2.9	78.4*	2.1	2.0	-2.0
CCc1ccc2[nH]c(=O)c(CN(Cc3ccc4c(c3)OCO4)Cc3nnnn3C3CCCC3)cc2c1	-2.9	0.5	82.0*	9.6	-5.4	3.6
CCc1nc(N2CCCC(C)C2)c2oc3ccccc3c2n1 (centres undefined)	2.0	-2.0	71.8*	-0.1	-11.8	-7.4
Nc1cc(N)nc(SCC(=O)NCc2ccc3c(c2)OCO3)n1	-6.3	1.9	.	-0.4	.	-4.8
CCCc1nnc(NC(=O)Cn2c(=O)oc3ccccc32)s1	-4.4	-1.5	10.7	2.3	-11.3	-8.1
Cc1cccc(C(=O)NCCNc2nc3cc(C)c(C)cc3cc2C)c1	4.8	-0.8	76.0*	0.7	3.6	-1.6
SMILES	TLR9-MyD88 inh	UPR CHOP act	CHOP inh	XBP1 UPR activ	TLR4 MyD88 comp	NOD2 RIPK2 PPI
Cc1ccc(C)c(NC(=O)c2ccc(S(=O)(=O)N(C)CC3CCCO3)cc2)c1 (centres undefined)	-6.6	1.0	.	-4.0	.	-0.6
Cc1cc(C(=O)Nc2ncn[nH]2)ccc1[N+](=O)[O-]	2.6	-1.5	-66.8	0.8	-11.6	-6.1
Cc1nnc(SCC(=O)Nc2cc(C(N)=O)cc(C(N)=O)c2)n1-c1ccccc1	-3.8	-0.7	.	-0.4	.	-10.8
Cc1cc(C)cc(NC(=O)COC(=O)CC2CCCC2)c1	-6.8	0.1	.	-0.2	.	3.9
Cc1ccc(-c2nc3ncccc3o2)cc1NC(=O)c1cc2ccccc2o1	8.0	-2.8	70.3*	-6.0	7.5	-7.2
CCOc1ccccc1NC(=O)C(NC(=O)C1CCC(C)CC1)C(C)C (centres undefined)	1.0	-0.9	72.8*	-1.1	-14.8	-4.6
NC(=O)c1ccsc1NC(=O)COC(=O)c1ccccc1NCc1ccco1	-5.9	0.9	95.6*	1.7	-19.3	1.2
Nc1[nH]n2c(=O)c3c(nc2c1N=Nc1ccc(Cl)cc1)CCCC3	-1.9	1.2	77.6*	-2.0	0.1	1.0
CCCc1cc(-c2n[nH]c(C)c2-c2ccc(C(=O)OCC)o2)c(O)cc1O	-5.7	0.7	70.7*	-0.8	12.3	7.7
CC1CCCCN1C(=O)c1cc2nc(-c3ccccc3)cc(-c3ccccc3)n2n1 (centres undefined)	-11.2	8.2	81.8*	5.8	7.0	0.5
COc1ccc(Cl)cc1NC(=O)C(C)N1CCN(c2ccccn2)CC1 (centres undefined)	-10.7	0.7	.	-3.9	.	-12.8
c1ccc(CNc2ncnc3scc(-c4cccs4)c23)nc1	-6.4	-1.5	71.8*	1.6	9.4	-16.1
N#Cc1ccsc1NC(=O)CN1CCN(S(=O)(=O)c2ccc3ccccc3c2)CC1	8.8	-0.3	77.5*	-4.2	-9.9	-0.8
O=C(Cc1ccccc1)Nc1ncccc1Cl	.	0.8	.	-1.4	.	-17.0
O=C(CCCCn1ccc(=O)[nH]c1=O)Nc1ccc(C(=O)O)c(O)c1	5.2	.	.	.	.	-5.1
O=C(c1cc(C2CC2)on1)N1CCN(C(c2ccccc2)c2ccccc2)CC1	-2.8	2.1	54.7	-2.8	-9.8	-4.8
Cc1cccc(C)c1NC(=O)C1(C)CSCC(=O)N1Cc1cccc(C(F)(F)F)c1 (centres undefined)	.	.	.	.	.	-6.5
CCCCC(=O)NC(c1ccc([N+](=O)[O-])cc1)c1c(O)ccc2ccccc12 (centres undefined)	-2.4	2.1	78.0*	-2.8	-11.6	-0.3
COc1ccc(C2c3c(-c4ccccc4O)n[nH]c3C(=O)N2Cc2ccco2)cc1OC (centres undefined)	0.8	-0.8	8.8	6.6	.	-2.0
